Data reported in ChEMBL document CHEMBL6134766, “Design, synthesis, and evaluation of benzhydrylpiperazine-based novel dual COX-2/5-LOX inhibitors with anti-inflammatory and anti-cancer activity” (RSC Med Chem, 2025).
Counter-ions that a name gives are not always drawn. The source made the active and inactive calls. The calls are words filed in the database; no cut-off is given here.

Tests used:
[1] = biological target: T1, Prostaglandin G/H synthase 1 (Ovis aries, UniProt P05979); assay: Inhibition of ovine COX-1 using arachidonic acid as substrate in presence of hemin by TMPD reagent-based colorimetry
T1 sequence (P05979 whole entry): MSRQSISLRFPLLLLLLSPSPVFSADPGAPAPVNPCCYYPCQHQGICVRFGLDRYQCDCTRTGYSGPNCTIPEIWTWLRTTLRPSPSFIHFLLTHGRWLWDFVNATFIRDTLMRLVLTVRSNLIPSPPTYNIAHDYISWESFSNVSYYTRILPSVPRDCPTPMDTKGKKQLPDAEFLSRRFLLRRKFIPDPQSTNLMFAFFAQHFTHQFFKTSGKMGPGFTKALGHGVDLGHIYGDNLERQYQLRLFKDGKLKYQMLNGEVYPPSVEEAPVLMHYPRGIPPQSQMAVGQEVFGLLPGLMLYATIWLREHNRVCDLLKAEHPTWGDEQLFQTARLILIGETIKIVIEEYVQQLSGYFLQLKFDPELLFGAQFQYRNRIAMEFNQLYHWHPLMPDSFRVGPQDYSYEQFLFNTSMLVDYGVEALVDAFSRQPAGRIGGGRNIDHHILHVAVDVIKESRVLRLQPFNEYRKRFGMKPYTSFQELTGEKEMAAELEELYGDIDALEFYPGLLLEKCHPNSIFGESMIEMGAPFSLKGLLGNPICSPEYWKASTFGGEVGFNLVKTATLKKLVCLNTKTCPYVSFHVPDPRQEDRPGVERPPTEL

[2] = biological target: T2, Polyunsaturated fatty acid 5-lipoxygenase (Homo sapiens, UniProt P09917); assay: Inhibition of 5-LOX (unknown origin) using arachidonic acid as substrate preincubated for 5 mins followed by substrate addition measured after 10 mins by spectrophotometry
T2 sequence (P09917 whole entry): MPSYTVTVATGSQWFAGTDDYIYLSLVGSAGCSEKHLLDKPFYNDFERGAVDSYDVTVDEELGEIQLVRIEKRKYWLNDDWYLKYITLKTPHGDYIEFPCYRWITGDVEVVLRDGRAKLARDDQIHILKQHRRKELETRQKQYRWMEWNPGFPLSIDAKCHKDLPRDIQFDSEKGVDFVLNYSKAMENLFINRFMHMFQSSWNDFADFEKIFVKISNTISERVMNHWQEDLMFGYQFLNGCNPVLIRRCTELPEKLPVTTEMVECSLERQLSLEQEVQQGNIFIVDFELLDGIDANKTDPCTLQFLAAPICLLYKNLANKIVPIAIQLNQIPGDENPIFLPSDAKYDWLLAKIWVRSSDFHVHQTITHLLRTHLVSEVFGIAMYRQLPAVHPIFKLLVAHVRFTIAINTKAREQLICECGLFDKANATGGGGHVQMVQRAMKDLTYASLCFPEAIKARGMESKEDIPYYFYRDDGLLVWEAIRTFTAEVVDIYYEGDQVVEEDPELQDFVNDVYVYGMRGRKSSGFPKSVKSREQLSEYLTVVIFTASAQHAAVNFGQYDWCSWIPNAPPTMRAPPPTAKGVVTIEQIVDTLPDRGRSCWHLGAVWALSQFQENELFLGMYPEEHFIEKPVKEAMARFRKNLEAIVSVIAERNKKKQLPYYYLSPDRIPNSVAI

Rattus norvegicus [3] = assay: Anti-inflammatory activity in arachidonic acid-induced paw edema Wistar rat model assessed as swelling thickness of paw at 10 mg/kg, po measured after 1 hr by digital vernier caliper (reference value: 6.51 +/- 0.37 millimeter); format: functional
Rattus norvegicus [4] = assay: Anti-inflammatory activity in arachidonic acid-induced paw edema Wistar rat model assessed as protection against swelling thickness of paw at 10 mg/kg, po measured after 1 hr by digital vernier caliper (reference value: 0 %); format: functional
Rattus norvegicus [5] = assay: Cardio-protective activity in ISO-treated Wistar rat assessed as decrease in serum LDH level at 10 mg/kg, po; format: functional, organism-based
Outline: (§1)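 Rats (n = 6/group) given ISO 100 mg kg−1 s.c., then oral test compound in 0.3% CMC; vehicle controls. Retro-orbital blood, serum separated at 4000 rpm, 4 °C, 10 min; LDH and CK-MB by commercial kits; mean ± SD.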

Rattus norvegicus [6] = assay: Cardio-protective activity in ISO-treated Wistar rat assessed as decrease in serum CK-MB level at 10 mg/kg, po; format: functional, organism-based; outline: as §1
A549 = assay: Cytotoxicity against human A549 cells assessed as growth inhibition incubated for 48 hrs by SRB assay; details: A549, 48 h
COLO 205 = assay: Cytotoxicity against human COLO 205 cells assessed as growth inhibition incubated for 48 hrs by SRB assay; details: COLO 205, 48 h
MIA PaCa-2 = assay: Cytotoxicity against human MIA PaCa-2 cells assessed as growth inhibition incubated for 48 hrs by SRB assay; details: MIA PaCa-2, 48 h

Row | IC50 [1] [µM] | IC50 [2] [µM] | SMILES | also measured
1 | 36.3 | 10.8 | Oc1ccc(-c2nnc(CN3CCN(C(c4ccccc4)c4ccc(Cl)cc4)CC3)o2)cc1 (configuration not stated) | –
2 | 32.1 | 18.1 | Cc1ccc(-c2nnc(CN3CCN(C(c4ccccc4)c4ccc(Cl)cc4)CC3)o2)cc1 (configuration not stated) | –
3 | 27.9 | 9.4 | FC(F)(F)Oc1ccc(-c2nnc(CN3CCN(C(c4ccccc4)c4ccc(Cl)cc4)CC3)o2)cc1 (configuration not stated) | –
4 | 32 | 16.2 | Clc1ccc(C(c2ccccc2)N2CCN(Cc3nnc(-c4cccc(Cl)c4)o3)CC2)cc1 (configuration not stated) | –
5 | 25.5 | 13.5 | N#Cc1ccc(-c2nnc(CN3CCN(C(c4ccccc4)c4ccc(Cl)cc4)CC3)o2)cc1 (configuration not stated) | –
6 | 27 | 13.7 | FC(F)(F)c1ccc(-c2nnc(CN3CCN(C(c4ccccc4)c4ccc(Cl)cc4)CC3)o2)cc1 (configuration not stated) | –
7 | 34.5 | 10.3 | COc1ccc(-c2nnc(CN3CCN(C(c4ccccc4)c4ccc(Cl)cc4)CC3)o2)cc1 (configuration not stated) | –
8 | 34.8 | 9.33 | Fc1ccc(-c2nnc(CN3CCN(C(c4ccccc4)c4ccc(Cl)cc4)CC3)o2)c(F)c1 (configuration not stated) | –
9 | 36.3 | 20.3 | Oc1cccc(-c2nnc(CN3CCN(C(c4ccccc4)c4ccc(Cl)cc4)CC3)o2)c1 (configuration not stated) | –
10 | 38.4 | 9.81 | Clc1ccc(C(c2ccccc2)N2CCN(Cc3nnc(-c4ccccc4)o3)CC2)cc1 (configuration not stated) | –
11 | 30.7 | 9.89 | Cc1cccc(-c2nnc(CN3CCN(C(c4ccccc4)c4ccc(Cl)cc4)CC3)o2)c1 (configuration not stated) | –
12 | 34.2 | 11.6 | Fc1ccc(-c2nnc(CN3CCN(C(c4ccccc4)c4ccc(Cl)cc4)CC3)o2)cc1 (configuration not stated) | –

Continued, molecule first:

Row | SMILES | IC50 [1] [µM] | IC50 [2] [µM] | also measured
13 | O=[N+]([O-])c1cc(-c2nnc(CN3CCN(C(c4ccccc4)c4ccc(Cl)cc4)CC3)o2)ccc1Cl (configuration not stated) | 38.5 | 11.2 | –
14 | Clc1ccc(C(c2ccccc2)N2CCN(Cc3nnc(-c4ccc(Cl)cc4Cl)o3)CC2)cc1 (configuration not stated) | 30.3 | 14.4 | –
15 | COc1cccc(-c2nnc(CN3CCN(C(c4ccccc4)c4ccc(Cl)cc4)CC3)o2)c1 (configuration not stated) | 36.3 | 15.3 | –
16 | Fc1cc(F)c(-c2nnc(CN3CCN(C(c4ccccc4)c4ccc(Cl)cc4)CC3)o2)cc1F (configuration not stated) | 32.7 | 19.9 | –
17 | Cc1ccc(-c2cc(C(F)(F)F)nn2-c2ccc(S(N)(=O)=O)cc2)cc1 [CELECOXIB] | – | – | Activity (Rattus norvegicus [3]): 1.79 mm; Activity (Rattus norvegicus [4]): 72.59%; Activity (Rattus norvegicus [5]): inactive; Activity (Rattus norvegicus [6]): inactive
18 | O=[N+]([O-])c1ccccc1-c1nnc(CN2CCN(C(c3ccccc3)c3ccc(Cl)cc3)CC2)o1 (configuration not stated) | 29.9 | 13.5 | –
19 | O=[N+]([O-])c1cc(-c2nnc(CN3CCN(C(c4ccccc4)c4ccc(Cl)cc4)CC3)o2)cc([N+](=O)[O-])c1 (configuration not stated) | 37.7 | 18 | –
20 | COc1cccc2c1C(=O)c1c(O)c3c(c(O)c1C2=O)C[C@@](O)(C(=O)CO)C[C@@H]3O[C@H]1C[C@H](N)[C@H](O)[C@H](C)O1 [DOXORUBICIN HYDROCHLORIDE] | – | – | GI50 (A549): 77 nM; GI50 (COLO 205): 100 nM; GI50 (MIA PaCa-2): 2 nM
21 | N#Cc1cccc(-c2nnc(CN3CCN(C(c4ccccc4)c4ccc(Cl)cc4)CC3)o2)c1 (configuration not stated) | 23 | 15 | –
22 | CC(c1cc2ccccc2s1)N(O)C(N)=O (configuration not stated) [ZILEUTON] | – | – | Activity (Rattus norvegicus [3]): 3.39 mm; Activity (Rattus norvegicus [4]): 47.95%
